ChEMBL document CHEMBL3232709, “Facile synthesis of benzonitrile/nicotinonitrile based s-triazines as new potential antimycobacterial agents” (Eur J Med Chem, 2014)
In brackets after ≈: the same amount, converted by molar mass.

Tests used:
[1] = system: Mycobacterium tuberculosis; test: Antimycobacterial activity against Mycobacterium tuberculosis H37Rv assessed as growth inhibition […] by Lowenstein-Jensen agar dilution method; type: functional
Method in brief: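 Test compounds dissolved in DMSO and added to liquid Lowenstein-Jensen medium at 25, 12.5, 6.25, 3.12 and 1.56 dilutions. Medium sterilised by inspissation, then tubes held 37 °C for 24 h. H37Rv (harvested into 0.85% saline) streaked at 5 × 10⁴ bacilli/tube and incubated at 37 °C. Growth checked at 12, 22 and 28 days against medium-only controls. MIC taken as no colonies or <20 colonies.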

Vero = test: Cytotoxicity against African green monkey Vero cells assessed as cell viability after 72 hrs by MTT assay; type: cell-based; details: Chlorocebus sabaeus
[2] = system: Mycobacterium tuberculosis; test: Antimycobacterial activity against Mycobacterium tuberculosis H37Rv assessed as growth inhibition at 6.25 ug/ml measured within 10 days by BACTEC MGIT method; type: functional; details: 240 h
Method in brief: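 Primary single-concentration screen at 6.25 in MGIT tubes containing modified Middlebrook 7H9 broth. H37Rv inoculum was 10⁴–10⁷ CFU/mL, […]. Incubated at 37 °C in the BACTEC MGIT instrument until positive, read daily from day 2. Fluorescence was judged under UV beside positive control and uninoculated tubes. Result scored as % inhibition.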

Compound: CN1CCN(c2nc(Oc3ccc(C#N)cc3)nc(-c3ccc(N4C(=O)CSC4c4ccccc4)cc3)n2)CC1 (configuration not stated)
- MIC99 [1]: 200 µg/mL (≈ 364 µM)

Compound: CN1CCN(c2nc(Oc3ccc(C#N)cc3)nc(-c3ccc(N4C(=O)CSC4c4ccc(Cl)cc4)cc3)n2)CC1 (configuration not stated)
- MIC99 [1]: 62.5 µg/mL (≈ 107 µM)

Compound: CN1CCN(c2nc(Oc3ccc(C#N)cc3)nc(-c3ccc(N4C(=O)CSC4c4ccc(Br)cc4)cc3)n2)CC1 (configuration not stated)
- IC50 (Vero): > 62.5 µg/mL
- MIC99 [1]: 25 µg/mL (≈ 39.8 µM)

Compound: CN1CCN(c2nc(Oc3ccc(C#N)cc3)nc(-c3ccc(N4C(=O)CSC4c4ccc(F)cc4)cc3)n2)CC1 (configuration not stated)
- MIC99 [1]: 100 µg/mL (≈ 176 µM)

Compound: CN1CCN(c2nc(Oc3ccc(C#N)cc3)nc(-c3ccc(N4C(=O)CSC4c4ccc([N+](=O)[O-])cc4)cc3)n2)CC1 (configuration not stated)
- MIC99 [1]: 100 µg/mL (≈ 168 µM)

Compound: CN1CCN(c2nc(Oc3ccc(C#N)cc3)nc(-c3ccc(N4C(=O)CSC4c4ccc(O)cc4)cc3)n2)CC1 (configuration not stated)
- IC50 (Vero): > 62.5 µg/mL
- inhibition at 6.25 µg/mL [2]: 99%
- MIC99 [1]: 12.5 µg/mL (≈ 22.1 µM)

Compound: COc1ccc(C2SCC(=O)N2c2ccc(-c3nc(Oc4ccc(C#N)cc4)nc(N4CCN(C)CC4)n3)cc2)cc1 (configuration not stated)
- IC50 (Vero): > 62.5 µg/mL
- MIC99 [1]: 25 µg/mL (≈ 43.1 µM)

Compound: CN1CCN(c2nc(Oc3ccc(C#N)cn3)nc(-c3ccc(N4C(=O)CSC4c4ccccc4)cc3)n2)CC1 (configuration not stated)
- MIC99 [1]: 125 µg/mL (≈ 227 µM)

Compound: CN1CCN(c2nc(Oc3ccc(C#N)cn3)nc(-c3ccc(N4C(=O)CSC4c4ccc(Cl)cc4)cc3)n2)CC1 (configuration not stated)
- MIC99 [1]: 100 µg/mL (≈ 171 µM)

Compound: CN1CCN(c2nc(Oc3ccc(C#N)cn3)nc(-c3ccc(N4C(=O)CSC4c4ccc(Br)cc4)cc3)n2)CC1 (configuration not stated)
- MIC99 [1]: 62.5 µg/mL (≈ 99.3 µM)

Compound: CN1CCN(c2nc(Oc3ccc(C#N)cn3)nc(-c3ccc(N4C(=O)CSC4c4ccc(F)cc4)cc3)n2)CC1 (configuration not stated)
- IC50 (Vero): > 62.5 µg/mL
- inhibition at 6.25 µg/mL [2]: 99%
- MIC99 [1]: 6.25 µg/mL (≈ 11 µM)

Compound: CN1CCN(c2nc(Oc3ccc(C#N)cn3)nc(-c3ccc(N4C(=O)CSC4c4ccc([N+](=O)[O-])cc4)cc3)n2)CC1 (configuration not stated)
- MIC99 [1]: 100 µg/mL (≈ 168 µM)

Compound: CN1CCN(c2nc(Oc3ccc(C#N)cn3)nc(-c3ccc(N4C(=O)CSC4c4ccc(O)cc4)cc3)n2)CC1 (configuration not stated)
- IC50 (Vero): > 62.5 µg/mL
- inhibition at 6.25 µg/mL [2]: 99%
- MIC99 [1]: 3.12 µg/mL (≈ 5.51 µM)

Compound: COc1ccc(C2SCC(=O)N2c2ccc(-c3nc(Oc4ccc(C#N)cn4)nc(N4CCN(C)CC4)n3)cc2)cc1 (configuration not stated)
- IC50 (Vero): > 62.5 µg/mL
- inhibition at 6.25 µg/mL [2]: 99%
- MIC99 [1]: 6.25 µg/mL (≈ 10.8 µM)

Compound: CC[C@@H](CO)NCCN[C@@H](CC)CO [ETHAMBUTOL]
- IC50 (Vero): > 62.5 µg/mL
- MIC99 [1]: 3.12 µg/mL (≈ 15.3 µM)

Compound: NNC(=O)c1ccncc1 [ISONIAZID]
- IC50 (Vero): > 62.5 µg/mL
- MIC99 [1]: 0.2 µg/mL (≈ 1.46 µM)

Compound: NC(=O)c1cnccn1 [PYRAZINAMIDE]
- IC50 (Vero): > 62.5 µg/mL
- MIC99 [1]: 6.25 µg/mL (≈ 50.8 µM)

Compound: CO[C@H]1/C=C/O[C@@]2(C)Oc3c(C)c(O)c4c(O)c(c(/C=N/N5CCN(C)CC5)c(O)c4c3C2=O)NC(=O)/C(C)=C\C=C\[C@H](C)[C@H](O)[C@@H](C)[C@@H](O)[C@@H](C)[C@H](OC(C)=O)[C@@H]1C [RIFAMPIN]
- IC50 (Vero): > 62.5 µg/mL
- MIC99 [1]: 0.25 µg/mL (≈ 0.304 µM)
